Converted amounts (≈) assume the structure as drawn.
Columns and labels:
[1] = system: Semliki Forest virus; experiment: Minimum inhibitory concentration required to reduce semliki forest virus induced cytopathogenicity by 50% in african green monkey (VeroB) cells; format: functional
Method in brief: (§1)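 Cell cultures (PRK, HeLa or Vero B) are infected at 100 × CCID50. Cytopathogenicity is recorded once it reaches completion in the untreated virus-infected controls. The minimum inhibitory concentration is given in μg/mL.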

[2] = system: L1210; experiment: Dose required to inhibit Murine leukemia (L1210) cell proliferation by 50%; format: functional; conditions: Mus musculus, read-out: CD50 (the source's name)
[3] = system: Sindbis virus; experiment: (§2) Minimum inhibitory concentration required to reduce Sindbis virus induced cytopathogenicity by 50% in african green monkey (VeroB) cells; format: functional; method in brief: as §1
[4] = system: HeLa; experiment: Minimum inhibitory concentration required to reduce Coxsackie virus B4 induced cytopathogenicity by 50% in HeLa cells; format: functional; conditions: Homo sapiens; method in brief: as §1
[5] = Dose required to inhibit Human T-Lymphoblast (Molt/4F) cell proliferation by 50%; format: functional; conditions: read-out: CD50 (the source's name)
[6] = system: Nucleic Acid; experiment: Association constant against polynucleotide poly (dG-dC); format: nucleic-acid assay
Method in brief: (§3)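 Competition with ethidium bromide binding at 25 °C in 0.01 M cacodylate buffer, pH 7.0, with 1.26 μM ethidium bromide and 1 μM polynucleotide. Bound ethidium is estimated from its fluorescence increase (V = 34 for poly(dA-dT), 25 for poly(dG-dC)). IC50 for 50% ethidium displacement comes from a fitted competition sigmoid. Kapp is calculated from IC50 assuming a binding size of four base pairs.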

[7] = system: Vero; experiment: Minimum inhibitory concentration required to reduce Coxsackie virus B4 induced cytopathogenicity by 50% in african green monkey (VeroB) cells; format: functional, Coxsackievirus B4; conditions: Chlorocebus sabaeus; method in brief: as §1
[8] = system: Vero; experiment: Minimum cytotoxic concentration required to cause a microscopically detectable alteration of normal cell morphology and show antiviral activity in african green monkey (Vero B) cells; format: functional; conditions: Chlorocebus sabaeus
[9] = system: Nucleic Acid; experiment: Association constant against the polynucleotide poly(dA-dT); format: nucleic-acid assay; method in brief: as §3
[10] = system: Mammalian orthoreovirus 1; experiment: Minimum inhibitory concentration required to reduce reovirus-1 induced cytopathogenicity by 50% in african green monkey (VeroB)cells; format: functional; method in brief: as §1
[11] = system: Human alphaherpesvirus 2; experiment: Minimum inhibitory concentration required to reduce herpes simplex virus-2(G) induced cytopathogenicity by 50% in primary rabbit kidney cells (PRK); format: functional; method in brief: as §1
[12] = system: Raji; experiment: Inhibition of Human B-Lymphoblast Raji cell proliferation; format: functional; conditions: read-out: CD50 (the source's name)
[13] = system: Vesicular stomatitis virus; experiment: Minimum inhibitory concentration required to reduce vesicular stomatitis virus induced cytopathogenicity by 50% in primary rabbit kidney cells (PRK); format: functional
[14] = system: Vero; experiment: Minimum inhibitory concentration required to reduce parainfluenza virus-3 induced cytopathogenicity by 50% in african green monkey (VeroB) cells; format: functional, Human respirovirus 3; conditions: Chlorocebus sabaeus; method in brief: as §1
[15] = system: Human alphaherpesvirus 1; experiment: Minimum inhibitory concentration required to reduce herpes simplex virus-1 (KOS) induced cytopathogenicity by 50% in primary rabbit kidney cells(PRK); format: functional; method in brief: as §1
[16] = system: HeLa; experiment: Minimum cytotoxic concentration required to cause a microscopically detectable alteration of normal cell morphology and show antiviral activity in HeLa cells; format: functional; conditions: Homo sapiens
Method in brief: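 HeLa cell cultures exposed to compound for the same duration as the antiviral assay, then examined microscopically. The minimum cytotoxic concentration is the lowest level causing detectable alteration of normal cell morphology. Values are in μg/mL.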

[17] = organism: Oryctolagus cuniculus; experiment: Minimum cytotoxic concentration required to cause a microscopically detectable alteration of normal cell morphology and show antiviral activity in primary rabbit kidney (PRK) cells; format: functional
[18] = system: Vero; experiment: as §2; format: ADME, cell-based; conditions: Chlorocebus sabaeus, read-out: MIC; method in brief: as §1
[19] = Minimum inhibitory concentration required to reduce herpes simplex virus-1 (KOS) induced cytopathogenicity by 50% in primary rabbit kidney cells (PRK); format: functional; conditions: Oryctolagus cuniculus; method in brief: as §1
[20] = Minimum inhibitory concentration required to reduce herpes simplex virus-2 (G) induced cytopathogenicity by 50% in primary rabbit kidney cells (PRK); format: functional; conditions: Oryctolagus cuniculus; method in brief: as §1
[21] = system: Nucleic Acid; experiment: Association constant against the polynucleotide poly (dA-dT).; format: nucleic-acid assay; method in brief: as §3
[22] = system: Raji; experiment: Dose required to inhibit Human B-Lymphoblast (Raji) cell proliferation by 50%; format: functional; conditions: read-out: CD50 (the source's name)

SMILES	MIC [1]	CC50 [2]	MIC [4]	CC50 [5]	K app [6]	MIC [7]	MCC [8]	MIC [10]	MIC [13]	MIC [14]	MCC [16]	MCC [17]	also measured
Cn1cc(NC(=O)c2cc([N+](=O)[O-])cn2C)cc1C(=O)NCCC#N	> 10 mg/L	> 100 mg/L	> 10 mg/L	> 100 mg/L	< 100 M⁻¹	> 10 mg/L	> 40 µg/mL	> 10 mg/L	> 10 mg/L	> 10 mg/L	> 40 µg/mL	>40 µg/mL	MIC [3]: > 10 mg/L; K app [9]: < 100 M⁻¹; MIC [11]: > 10 mg/L; CC50 [12]: > 100 mg/L; MIC [15]: > 10 mg/L
Cn1c(C(=O)NCCC#N)ccc1[N+](=O)[O-]	> 100 mg/L	> 50 mg/L	> 200 mg/L	> 50 mg/L	< 100 M⁻¹	> 200 mg/L	> 400 µg/mL	> 100 mg/L	300 mg/L (≈ 1350 µM)	> 100 mg/L	400 µg/mL	400 µg/mL	IC50 [18]: > 100 mg/L; MIC [19]: > 200 mg/L; MIC [20]: > 200 mg/L; K app [21]: < 100 M⁻¹; CC50 [22]: > 50 mg/L

Source: ChEMBL document CHEMBL1124462, “Synthesis, DNA binding, and biological evaluation of synthetic precursors and novel analogues of netropsin” (J Med Chem, 1989)
